Measurements taken from ChEMBL document CHEMBL3286102, “Benzofuran derivatives as anticancer inhibitors of mTOR signaling” (Eur J Med Chem, 2014).
pIC50: −log10 of the molar value. The source made the active and inactive calls. The calls are words filed in the database; no cut-off is given here.

Experiments:
SQ20B = experiment: Cytotoxicity against human SQ20B cells after 72 hrs by MTT assay; assay type: functional, cell-based
In short: (§1)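 Monolayer culture in RPMI with 10% fetal calf serum, 2 mM glutamine, penicillin/streptomycin, 37 °C, humidified 5% CO2, checked for Mycoplasma. Cells seeded at 2 × 10³/well; after drug exposure, 0.4 mg/ml MTT for 4 h at 37 °C. Formazan dissolved in DMSO, absorbance read at 560 nm. Untreated cells served as positive control, drug medium without cells as negative control.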

HOP-62 = experiment: Cytotoxicity against human HOP62 cells after 72 hrs by MTT assay; assay type: functional, cell-based; in short: as §1
COLO 205 = experiment: Cytotoxicity against human COLO205 cells after 72 hrs by MTT assay; assay type: functional, cell-based; in short: as §1
mTORC1 (Homo sapiens) [1] = biological target: T1, mTORC1 (Homo sapiens) (UniProt P42345+Q8N122+Q9BVC4); experiment: Inhibition of mTORC1 in human SK-HEP1 cells assessed as reduction of S6 phosphorylation at 0.1 to 8 uM after 24 hrs by Western blotting; assay type: cell-based
In short: (§2)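 Membranes were blocked in 5% milk/0.05% Tween 20-PBS and probed overnight with primary antibody against p-S6, p-4EBP1 or p-Akt (S473). Detection used HRP secondary antibody and enhanced chemiluminescence.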

mTORC1 (Homo sapiens) [2] = biological target: T1, mTORC1 (Homo sapiens); experiment: Inhibition of mTORC1 in human SK-HEP1 cells assessed as reduction of 4-EBP1 phosphorylation at 0.1 to 8 uM after 24 hrs by Western blotting; assay type: cell-based; in short: as §2
mTORC1 (Homo sapiens) [3] = biological target: T1, mTORC1 (Homo sapiens); experiment: Inhibition of mTORC1 in human COLO205 cells assessed as reduction of S6 phosphorylation at 0.1 to 8 uM after 24 hrs by Western blotting; assay type: cell-based; details: COLO 205; in short: as §2
mTORC1 (Homo sapiens) [4] = biological target: T1, mTORC1 (Homo sapiens); experiment: Inhibition of mTORC1 in human COLO205 cells assessed as reduction of 4-EBP1 phosphorylation at 0.1 to 8 uM after 24 hrs by Western blotting; assay type: cell-based; details: COLO 205; in short: as §2
mTORC1 (Homo sapiens) [5] = biological target: T1, mTORC1 (Homo sapiens); experiment: Inhibition of mTORC1 in human SK-HEP1 cells assessed as AKT phosphorylation at Ser473 at 0.1 to 8 uM after 24 hrs by Western blotting; assay type: cell-based; in short: as §2
mTORC1 (Homo sapiens) [6] = biological target: T1, mTORC1 (Homo sapiens); experiment: Inhibition of mTORC1 in human COLO205 cells assessed as AKT phosphorylation at Ser473 at 0.1 to 8 uM after 24 hrs by Western blotting; assay type: cell-based; details: COLO 205; in short: as §2

T1 sequence (Q8N122 whole entry, looked up, other chains not shown): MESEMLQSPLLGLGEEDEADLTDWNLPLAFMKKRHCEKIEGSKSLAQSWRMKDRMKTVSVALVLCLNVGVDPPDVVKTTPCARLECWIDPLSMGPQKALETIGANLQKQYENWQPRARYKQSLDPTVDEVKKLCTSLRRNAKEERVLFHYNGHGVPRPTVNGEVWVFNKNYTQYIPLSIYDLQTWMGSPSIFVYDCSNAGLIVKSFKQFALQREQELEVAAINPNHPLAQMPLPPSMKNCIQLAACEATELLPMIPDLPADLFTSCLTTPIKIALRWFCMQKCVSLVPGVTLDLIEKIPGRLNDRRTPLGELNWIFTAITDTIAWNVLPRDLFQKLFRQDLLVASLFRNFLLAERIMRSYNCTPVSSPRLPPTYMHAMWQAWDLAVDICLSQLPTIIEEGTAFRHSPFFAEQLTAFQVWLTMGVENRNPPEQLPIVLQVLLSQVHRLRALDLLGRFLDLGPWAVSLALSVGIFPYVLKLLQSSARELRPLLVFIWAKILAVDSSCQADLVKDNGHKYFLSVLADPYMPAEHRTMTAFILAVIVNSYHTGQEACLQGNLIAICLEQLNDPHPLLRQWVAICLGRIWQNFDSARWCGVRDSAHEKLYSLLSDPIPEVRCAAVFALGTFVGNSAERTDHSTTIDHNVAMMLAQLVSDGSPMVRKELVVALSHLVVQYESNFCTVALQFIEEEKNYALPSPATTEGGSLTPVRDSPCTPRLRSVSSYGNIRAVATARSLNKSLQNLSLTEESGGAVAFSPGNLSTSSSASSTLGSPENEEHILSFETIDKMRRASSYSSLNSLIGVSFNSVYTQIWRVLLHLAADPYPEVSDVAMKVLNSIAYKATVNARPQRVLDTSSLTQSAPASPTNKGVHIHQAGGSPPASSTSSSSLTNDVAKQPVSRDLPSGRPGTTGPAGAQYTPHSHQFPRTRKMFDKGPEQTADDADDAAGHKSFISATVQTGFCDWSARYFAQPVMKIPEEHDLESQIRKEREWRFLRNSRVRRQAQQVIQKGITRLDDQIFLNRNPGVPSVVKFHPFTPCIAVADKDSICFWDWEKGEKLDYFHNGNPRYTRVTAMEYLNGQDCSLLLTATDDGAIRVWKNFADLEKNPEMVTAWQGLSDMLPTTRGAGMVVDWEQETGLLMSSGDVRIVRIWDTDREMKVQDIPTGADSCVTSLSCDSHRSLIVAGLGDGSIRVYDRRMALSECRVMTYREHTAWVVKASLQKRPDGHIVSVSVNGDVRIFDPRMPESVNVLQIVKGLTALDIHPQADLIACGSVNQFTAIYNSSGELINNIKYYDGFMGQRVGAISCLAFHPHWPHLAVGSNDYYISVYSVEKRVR
T1 sequence (Q9BVC4 whole entry, looked up, other chains not shown): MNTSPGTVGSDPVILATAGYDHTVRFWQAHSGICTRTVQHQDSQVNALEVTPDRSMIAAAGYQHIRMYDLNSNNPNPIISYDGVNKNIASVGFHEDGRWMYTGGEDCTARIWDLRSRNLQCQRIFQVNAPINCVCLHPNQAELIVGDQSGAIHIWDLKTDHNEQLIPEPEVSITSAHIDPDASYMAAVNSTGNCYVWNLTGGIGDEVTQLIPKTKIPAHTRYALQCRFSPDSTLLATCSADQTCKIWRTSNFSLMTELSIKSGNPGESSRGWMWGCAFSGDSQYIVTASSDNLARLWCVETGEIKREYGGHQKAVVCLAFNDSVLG

With `Oc1ccc2oc(-c3ccc(Cl)c(Cl)c3)cc2c1CN1CCC(N2CCCCC2)CC1` the pIC50 (SQ20B) was 5.64.

`O=S(=O)(Oc1ccc2oc(-c3ccccc3)cc2c1CN1CCC(N2CCCCC2)CC1)C(F)(F)F` gave a pIC50 (SQ20B) of 5.55.

`COc1cccc(-c2cc3c(CN4CCC(N5CCCCC5)CC4)c(O)ccc3o2)c1` was tested, and the pIC50 (SQ20B) was 5.70.

In the case of `OCc1c(-c2ccccc2)oc2ccc(O)c(CN3CCC(N4CCCCC4)CC3)c12`, the pIC50 (SQ20B) was 5.47.

With `COc1ccc(-c2cc3c(CN4CCC(N(C)C)CC4)c(O)ccc3o2)cc1` the pIC50 (SQ20B) was 5.92.

`COc1ccc2oc(-c3ccccc3OCc3ccccc3)cc2c1CN1CCC(N(C)C)CC1` was tested, and the pIC50 (SQ20B) was 6.34, the Activity (HOP-62) was “Active” and the Activity (COLO 205) was “Active”. The inhibition (mTORC1 (Homo sapiens) [1]) was “Active”, the inhibition (mTORC1 (Homo sapiens) [2]) was “Active” and the inhibition (mTORC1 (Homo sapiens) [3]) was “Active”. The inhibition (mTORC1 (Homo sapiens) [4]) was “Active”.

For `Oc1ccc2oc(-c3ccccc3)nc2c1CN1CCC(N2CCCCC2)CC1`, the pIC50 (SQ20B) was 5.19.

`CN(C)Cc1c(O)ccc2oc(-c3ccccc3)cc12` gave a pIC50 (SQ20B) of 4.49.

With `Oc1ccc2[nH]c(-c3ccccc3)nc2c1CN1CCC(N2CCCCC2)CC1` the pIC50 (SQ20B) was 4.68.

For `Oc1ccc2oc(-c3ccco3)cc2c1CN1CCC(N2CCCCC2)CC1`, the pIC50 (SQ20B) was 5.40.

In the case of `CCOC(=O)c1c(-c2ccccc2)oc2ccc(O)c(CN3CCC(N4CCCCC4)CC3)c12`, the pIC50 (SQ20B) was 5.82.

`COc1ccc(-c2cc3c(CN4CCC(N5CCCCC5)CC4)c(O)ccc3o2)cc1` showed a pIC50 (SQ20B) of 6.07.

For `Oc1ccc2c(ccn2Cc2ccccc2)c1CN1CCC(N2CCCCC2)CC1`, the pIC50 (SQ20B) was 4.77.

`Cc1c(-c2ccccc2)oc2ccc(O)c(CN3CCC(N4CCCCC4)CC3)c12` showed a pIC50 (SQ20B) of 5.92.

`Cn1c(-c2ccccc2)cc2c(CN3CCC(N4CCCCC4)CC3)c(O)ccc21` gave a pIC50 (SQ20B) of 4.72.

`CO[C@H]1C[C@@H]2CC[C@@H](C)[C@@](O)(O2)C(=O)C(=O)N2CCCC[C@H]2C(=O)O[C@H]([C@H](C)C[C@@H]2CC[C@@H](OCCO)[C@H](OC)C2)CC(=O)[C@H](C)/C=C(\C)[C@@H](O)[C@@H](OC)C(=O)[C@H](C)C[C@H](C)/C=C/C=C/C=C/1C` [EVEROLIMUS] was tested, and the pIC50 (SQ20B) was 5.14, the Activity (HOP-62) was “inactive” and the Activity (COLO 205) was “Active”. The inhibition (mTORC1 (Homo sapiens) [1]) was “Active”, the inhibition (mTORC1 (Homo sapiens) [2]) was “Active” and the inhibition (mTORC1 (Homo sapiens) [5]) was “inactive”. The inhibition (mTORC1 (Homo sapiens) [3]) was “Active”, the inhibition (mTORC1 (Homo sapiens) [4]) was “Active” and the inhibition (mTORC1 (Homo sapiens) [6]) was “inactive”.

With `Oc1ccc2oc(-c3ccccc3OCc3ccccc3)cc2c1CN1CCC(N2CCCCC2)CC1` the pIC50 (SQ20B) was 6.42, the Activity (HOP-62) was “Active” and the Activity (COLO 205) was “Active”.

With `CO[C@H]1C[C@@H]2CC[C@@H](C)[C@@](O)(O2)C(=O)C(=O)N2CCCC[C@H]2C(=O)O[C@H]([C@H](C)C[C@@H]2CC[C@@H](O)[C@H](OC)C2)CC(=O)[C@H](C)/C=C(\C)[C@@H](O)[C@@H](OC)C(=O)[C@H](C)C[C@H](C)/C=C/C=C/C=C/1C` the inhibition (mTORC1 (Homo sapiens) [1]) was “Active”, the inhibition (mTORC1 (Homo sapiens) [2]) was “Active” and the inhibition (mTORC1 (Homo sapiens) [3]) was “Active”. The inhibition (mTORC1 (Homo sapiens) [4]) was “Active”.

`Oc1ccc2cc(-c3ccccc3)oc2c1CN1CCC(N2CCCCC2)CC1` gave a pIC50 (SQ20B) of 4.96.

With `COc1ccccc1-c1cc2c(CN3CCC(N4CCCCC4)CC3)c(O)ccc2o1` the pIC50 (SQ20B) was 5.89.

In the case of `c1ccc(-c2cc3c(CN4CCC(N5CCCCC5)CC4)cccc3o2)cc1`, the pIC50 (SQ20B) was 5.12.

`Oc1ccc2oc(-c3cccc(Cl)c3)cc2c1CN1CCC(N2CCCCC2)CC1` gave a pIC50 (SQ20B) of 6.04.

With `O=S(=O)(Nc1ccc2oc(-c3ccccc3)cc2c1CN1CCC(N2CCCCC2)CC1)C(F)(F)F` the pIC50 (SQ20B) was 5.68.

`COc1ccc2oc(-c3ccccc3)cc2c1CN1CCC(N2CCCCC2)CC1` gave a pIC50 (SQ20B) of 5.60.

With `Oc1ccc2oc(-c3ccc(Cl)cc3)cc2c1CN1CCC(N2CCCCC2)CC1` the pIC50 (SQ20B) was 6.07.

With `Oc1ccc2oc(-c3cccc4ccccc34)cc2c1CN1CCC(N2CCCCC2)CC1` the pIC50 (SQ20B) was 6.07.

`Oc1ccc2occ(-c3ccccc3)c2c1CN1CCC(N2CCCCC2)CC1` was tested, and the pIC50 (SQ20B) was 4.96.

Work on `Oc1ccc2oc(-c3ccc4ccccc4c3)cc2c1CN1CCC(N2CCCCC2)CC1` yielded a pIC50 (SQ20B) of 5.55.

`COc1ccc(-c2cc3c(CN4CCC(N5CCCCC5)CC4)c(O)ccc3o2)c(OC)c1` was tested, and the pIC50 (SQ20B) was 5.96.

Compound `c1ccc(-c2cc3c(CN4CCC(N5CCCCC5)CC4)nccc3o2)cc1` has a pIC50 (SQ20B) of 4.74.

`Oc1ccc2oc(-c3ccccc3Cl)cc2c1CN1CCC(N2CCCCC2)CC1` showed a pIC50 (SQ20B) of 5.59.

`Oc1ccc2oc(-c3cccs3)cc2c1CN1CCC(N2CCCCC2)CC1` showed a pIC50 (SQ20B) of 5.57.

`COc1cccc2cc(-c3nc([C@H]4CC[C@H](C(=O)O)CC4)n4ncnc(N)c34)[nH]c12` was tested, and the Activity (HOP-62) was “Active” and the Activity (COLO 205) was “Active”.

In the case of `Oc1ccc2oc(-c3ccccc3)cc2c1CN1CCC(N2CCCCC2)CC1`, the pIC50 (SQ20B) was 5.85, the Activity (HOP-62) was “Active” and the Activity (COLO 205) was “Active”.
